Data: ChEMBL document CHEMBL4011622, “The Structure-Activity Relationship of a Tetrahydroisoquinoline Class of N-Methyl-d-Aspartate Receptor Modulators that Potentiates GluN2B-Containing N-Methyl-d-Aspartate Receptors” (J Med Chem, 2017)
pEC50: −log10 of the molar value. The source made the active and inactive calls. The calls are words filed in the database; no cut-off is given here.

Assays:
[1] = target: Ionotropic glutamate receptor NMDA1/2A/2B (Rattus norvegicus) (UniProt P35439+Q00959+Q00960); assay: Positive allosteric modulation of recombinant rat GluN1/GluN2A/GluN2B receptor expressed in xenopus laevis oocyte assessed as potentiation of glutamate and glycine-induced current response at 10 uM at holding potential -40mV by two electrode voltage clamp method relative to control
How it was run: (§1)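 Triheteromeric GluN1/GluN2A/GluN2B receptors were expressed in oocytes using GluN2 subunits with modified intracellular domains controlling surface expression. Compound was tested at 10 µM by TEVC at -40 mV against maximally effective glutamate and glycine; n=14 oocytes.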

[2] = target: T1, Glutamate NMDA receptor; Grin1/Grin2b (Rattus norvegicus) (UniProt P35439+Q00960); assay: Positive allosteric modulation of recombinant rat GluN1/GluN2B receptor expressed in xenopus laevis oocyte assessed as compound concentration required to show two fold increase in glutamate and glycine-induced current response at holding potential -40mV by two electrode voltage clamp method
[3] = target: Glutamate NMDA receptor; Grin1/Grin2c (Rattus norvegicus, UniProt P35439+Q00961); assay: Positive allosteric modulation of recombinant rat GluN1/GluN2C receptor expressed in xenopus laevis oocyte assessed as potentiation of glutamate and glycine-induced current response at holding potential -40mV by two electrode voltage clamp method
How it was run: (§2)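 Two-electrode voltage clamp at -40 mV, 23°C, pH 7.4 Ba²⁺ recording solution, on Xenopus oocytes expressing rat NMDA receptors. Currents were evoked by 100 µM glutamate plus 30 µM glycine, with compound co-applied (DMSO 0.05–0.5% final). Each compound used at least 4 oocytes from at least 2 frogs.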

[4] = target: T2, Glutamate NMDA receptor; Grin1/Grin2c (Rattus norvegicus) (UniProt P35439+Q00961); assay: Positive allosteric modulation of recombinant rat GluN1/GluN2C receptor expressed in xenopus laevis oocyte assessed as potentiation of glutamate and glycine-induced current response at 30 uM at holding potential -40mV by two electrode voltage clamp method relative to control; how it was run: as §2
[5] = target: Glutamate NMDA receptor; Grin1/Grin2a (Rattus norvegicus) (UniProt P35439+Q00959); assay: Positive allosteric modulation of recombinant rat GluN1/GluN2A receptor expressed in xenopus laevis oocyte co-expressing GluN2B assessed as potentiation of glutamate and glycine-induced current response at 10 uM at holding potential -40mV by two electrode voltage clamp method relative to control
[6] = target: T1, Glutamate NMDA receptor; Grin1/Grin2b (Rattus norvegicus); assay: Positive allosteric modulation of recombinant rat GluN1/GluN2B receptor expressed in xenopus laevis oocyte assessed as potentiation of glutamate and glycine-induced current response at 30 uM at holding potential -40mV by two electrode voltage clamp method relative to control
How it was run: as §2, with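 “final). […]” for “final).”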

[7] = target: T3, Ionotropic glutamate receptor NMDA 1/2D (Rattus norvegicus) (UniProt P35439+Q62645); assay: Positive allosteric modulation of recombinant rat GluN1/GluN2D receptor expressed in xenopus laevis oocyte assessed as potentiation of glycine-induced current response at 30 uM at holding potential -40mV by two electrode voltage clamp method
[8] = target: T4, Glutamate NMDA receptor; Grin1/Grin2b (Rattus norvegicus, UniProt P35439+Q00960); assay: Positive allosteric modulation of recombinant rat GluN1/GluN2B receptor expressed in xenopus laevis oocyte assessed as potentiation of glutamate and glycine-induced current response at holding potential -40mV by two electrode voltage clamp method; how it was run: as §2
[9] = target: T1, Glutamate NMDA receptor; Grin1/Grin2b (Rattus norvegicus); assay: Positive allosteric modulation of recombinant rat GluN1/GluN2B receptor expressed in xenopus laevis oocyte co-expressing GluN2A at 10 uM assessed as potentiation of glutamate and glycine-induced current response at holding potential -40mV by two electrode voltage clamp method relative to control; how it was run: as §1
[10] = target: T4, Glutamate NMDA receptor; Grin1/Grin2b
[11] = target: T2, Glutamate NMDA receptor; Grin1/Grin2c (Rattus norvegicus); assay: Positive allosteric modulation of recombinant rat GluN1/GluN2C receptor expressed in xenopus laevis oocyte assessed as potentiation of glutamate-induced current response at 30 uM at holding potential -40mV by two electrode voltage clamp method
How it was run: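 Rat GluN1/GluN2C (modified GluN2C) expressed from injected mRNA in Xenopus oocytes; two-electrode voltage clamp at -40 mV, 23°C, recording solution pH 7.4 (90 NaCl, 1.0 KCl, 0.5 BaCl2, 0.005 EDTA, 10 HEPES, mM). Compound coapplied with 100 µM glutamate and 30 µM glycine; final DMSO 0.05-0.5%.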

[12] = Ratio of drug level in C57Bl/6 mouse brain to plasma at 10 mg/kg, ip after 15 mins by LC/MS/MS analysis; format: ADME, organism-based
How it was run: (§3)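 Male/female not stated; 30–35 g C57Bl/6 mice given 10 mg/kg i.p. at 1.25 mg/mL in 5% NMP/20% solutol/75% of 20% hydroxypropyl-β-cyclodextrin. Blood was taken by cardiac puncture into heparin and brains were collected at 0, 15, 30, 60, 120 and 240 min, three mice per time point. Plasma and brain homogenate (1:4 water) were acetonitrile-precipitated and quantified by LC-MS/MS against an 8-point duplicate standard curve.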

Liver = assay: Drug level in human liver microsomes treated with (3-chlorophenyl)(6-isopropoxy-1-((4-methoxyphenoxy)methyl)-3,4-dihydroisoquinolin-2(1H)-yl)methanethione at […] measured at 30 mins by LC/MS/MS analysis; format: ADME, microsome; conditions: 0.5 h
[13] = Drug uptake in C57Bl/6 mouse brain at 10 mg/kg, ip after 4 hrs by LC/MS/MS analysis; format: ADME, organism-based; conditions: read-out: Drug uptake; how it was run: as §3
Mus musculus = assay: Toxicity in C57Bl/6 mouse assessed as behavioral abnormalities at 10 mg/kg, ip; format: organism-based; conditions: in vivo
How it was run: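 C57Bl/6 mice (30–35 g) were dosed at 10 mg/kg i.p. in 5% NMP/20% solutol/75% of 20% hydroxypropyl-β-cyclodextrin and observed for behavioral abnormalities after dosing.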

[14] = target: T1, Glutamate NMDA receptor; Grin1/Grin2b (Rattus norvegicus); assay: Positive allosteric modulation of recombinant rat GluN1/GluN2B receptor expressed in xenopus laevis oocyte assessed as potentiation of glutamate-induced current response at 30 uM at holding potential -40mV by two electrode voltage clamp method
[15] = target: T3, Ionotropic glutamate receptor NMDA 1/2D (Rattus norvegicus); assay: Positive allosteric modulation of recombinant rat GluN1/GluN2D receptor expressed in xenopus laevis oocyte assessed as compound concentration required to show two fold increase in glutamate and glycine-induced current response at holding potential -40mV by two electrode voltage clamp method
[16] = Ratio of drug level in C57Bl/6 mouse brain to plasma at 10 mg/kg, ip after 4 hrs by LC/MS/MS analysis; format: ADME, organism-based; how it was run: as §3
[17] = target: Glutamate receptor ionotropic, kainate 2 (Rattus norvegicus) (UniProt P42260); assay: Positive allosteric modulation of recombinant rat GluK2 receptor expressed in xenopus laevis oocyte assessed as potentiation of glutamate-induced current response at 30 uM at holding potential -40mV by two electrode voltage clamp method relative to glutamate
[18] = Cmax in C57Bl/6 mouse plasma at 10 mg/kg, ip after 2 hrs by LC/MS/MS analysis; format: ADME, organism-based; design: dose 10 mg/kg, route intraperitoneal; how it was run: as §3
[19] = target: Glutamate receptor 1 (Rattus norvegicus) (UniProt P19490); assay: Positive allosteric modulation of recombinant rat GluA1 receptor expressed in xenopus laevis oocyte assessed as potentiation of glutamate-induced current response at 30 uM at holding potential -40mV by two electrode voltage clamp method relative to glutamate
[20] = target: Ionotropic glutamate receptor NMDA 1/2D (Rattus norvegicus, UniProt P35439+Q62645); assay: Positive allosteric modulation of recombinant rat GluN1/GluN2D receptor expressed in xenopus laevis oocyte assessed as potentiation of glutamate and glycine-induced current response at holding potential -40mV by two electrode voltage clamp method; how it was run: as §2
[21] = target: T2, Glutamate NMDA receptor; Grin1/Grin2c (Rattus norvegicus); assay: Positive allosteric modulation of recombinant rat GluN1/GluN2C receptor expressed in xenopus laevis oocyte assessed as compound concentration required to show two fold increase in glutamate and glycine-induced current response at holding potential -40mV by two electrode voltage clamp method
Brain = assay: Drug uptake in C57Bl/6 mouse brain at 10 mg/kg, ip after 15 to 30 mins by LC/MS/MS analysis; format: ADME, organism-based; conditions: in vivo, read-out: Drug uptake; how it was run: as §3
[22] = Drug metabolism in human liver microsomes assessed as P450 mediated drug metabolite formation by measuring parent compound half life at […] by LC/MS/MS analysis; format: ADME
[23] = Drug metabolism in human liver microsomes assessed as UGT mediated drug metabolite formation by measuring parent compound half life at […] by LC/MS/MS analysis; format: ADME
[24] = target: T3, Ionotropic glutamate receptor NMDA 1/2D (Rattus norvegicus); assay: Positive allosteric modulation of recombinant rat GluN1/GluN2D receptor expressed in xenopus laevis oocyte assessed as potentiation of glutamate and glycine-induced current response at 30 uM at holding potential -40mV by two electrode voltage clamp method relative to control; how it was run: as §2

Glutamate receptor ionotropic, kainate 2 (Rattus norvegicus), sequence (P42260 whole entry): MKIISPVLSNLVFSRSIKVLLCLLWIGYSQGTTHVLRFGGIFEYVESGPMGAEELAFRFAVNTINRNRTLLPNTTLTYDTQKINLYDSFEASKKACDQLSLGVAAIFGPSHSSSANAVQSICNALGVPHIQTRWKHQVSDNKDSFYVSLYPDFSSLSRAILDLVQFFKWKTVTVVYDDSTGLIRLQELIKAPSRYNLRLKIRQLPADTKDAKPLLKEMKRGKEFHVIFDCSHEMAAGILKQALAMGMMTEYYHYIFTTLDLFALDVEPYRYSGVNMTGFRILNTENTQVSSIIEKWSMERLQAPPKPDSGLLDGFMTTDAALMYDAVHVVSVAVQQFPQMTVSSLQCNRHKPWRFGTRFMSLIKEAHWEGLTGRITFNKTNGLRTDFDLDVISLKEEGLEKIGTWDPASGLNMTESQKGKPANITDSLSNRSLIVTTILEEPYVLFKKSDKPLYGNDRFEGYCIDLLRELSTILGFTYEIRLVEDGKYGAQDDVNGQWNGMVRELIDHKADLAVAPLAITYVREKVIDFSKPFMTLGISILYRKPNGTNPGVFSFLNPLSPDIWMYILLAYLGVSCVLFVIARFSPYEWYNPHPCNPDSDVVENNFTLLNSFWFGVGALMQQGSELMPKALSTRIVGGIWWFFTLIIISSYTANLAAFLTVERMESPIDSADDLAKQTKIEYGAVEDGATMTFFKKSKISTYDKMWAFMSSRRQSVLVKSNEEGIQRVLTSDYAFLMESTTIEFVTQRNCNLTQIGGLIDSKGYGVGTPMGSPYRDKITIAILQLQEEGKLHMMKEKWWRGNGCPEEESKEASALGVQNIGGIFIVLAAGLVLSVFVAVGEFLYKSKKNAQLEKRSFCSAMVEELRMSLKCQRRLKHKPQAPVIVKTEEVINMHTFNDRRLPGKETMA
Glutamate receptor 1 (Rattus norvegicus), sequence (P19490 whole entry): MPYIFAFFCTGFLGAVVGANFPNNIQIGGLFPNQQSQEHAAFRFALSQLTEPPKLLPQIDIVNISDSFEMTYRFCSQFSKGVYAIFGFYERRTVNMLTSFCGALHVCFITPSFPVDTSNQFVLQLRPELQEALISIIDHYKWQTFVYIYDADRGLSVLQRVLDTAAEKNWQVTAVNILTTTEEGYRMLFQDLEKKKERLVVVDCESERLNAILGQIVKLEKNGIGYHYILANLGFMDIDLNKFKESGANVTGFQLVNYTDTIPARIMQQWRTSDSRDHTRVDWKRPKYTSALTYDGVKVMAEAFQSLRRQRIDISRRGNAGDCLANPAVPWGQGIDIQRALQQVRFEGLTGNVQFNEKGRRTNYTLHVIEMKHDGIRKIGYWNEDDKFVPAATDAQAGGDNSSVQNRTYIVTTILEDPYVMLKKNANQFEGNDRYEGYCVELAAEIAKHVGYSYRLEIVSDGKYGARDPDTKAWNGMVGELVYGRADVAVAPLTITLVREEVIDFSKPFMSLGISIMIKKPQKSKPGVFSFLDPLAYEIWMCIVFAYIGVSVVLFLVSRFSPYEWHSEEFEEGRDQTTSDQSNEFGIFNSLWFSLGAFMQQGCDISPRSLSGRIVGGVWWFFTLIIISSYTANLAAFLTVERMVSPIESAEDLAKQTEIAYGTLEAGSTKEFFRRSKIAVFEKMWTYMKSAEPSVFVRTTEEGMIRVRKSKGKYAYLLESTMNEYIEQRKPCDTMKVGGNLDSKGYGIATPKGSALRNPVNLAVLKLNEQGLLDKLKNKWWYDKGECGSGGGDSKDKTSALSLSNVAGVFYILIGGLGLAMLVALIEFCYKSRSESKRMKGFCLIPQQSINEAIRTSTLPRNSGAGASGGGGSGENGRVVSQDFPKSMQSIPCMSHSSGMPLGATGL

CD [2] [µM] | pEC50 [3] | Emax [4] [%] | Emax [6] [%] | pEC50 [8] | Structure (SMILES) | Activity [7] | CD [15] [µM] | pEC50 [20] | CD [21] [µM] | further results
40 | 5.44 | 128 | 204 | 5.33 | CCOc1ccc(OC[C@@H]2c3ccc(OC(C)C)cc3CCN2C(=O)c2cccc(F)c2)cc1 | 110% |  |  |  | Activity [1]: 136%; Activity [5]: 103%; Activity [9]: 177%
 |  |  |  |  | NCCCNCCCCNCCCN [SPERMINE] |  |  |  |  | pEC50 [10]: 3.70 to 4.00
2.6 | 6.38 | 225 | 213 | 6.31 | COc1ccc(OCC2c3ccc(OC(C)C)cc3CCN2C(=S)c2cccc(Cl)c2)cc1 (stereo not given) |  | 0.8 | 6.37 | 1.1 | t1/2 [22]: 29 min; t1/2 [23]: 29 min; Emax [24]: 229%

Structure (SMILES) | CD [2] [µM] | pEC50 [3] | Emax [4] [%] | Emax [6] [%] | pEC50 [8] | Activity [7] | CD [15] [µM] | pEC50 [20] | CD [21] [µM] | further results
COc1ccc(OCC2c3ccc(OC(C)C)cc3CCN2C(=O)c2cccc(Cl)c2)cc1 (stereo not given) | 64 |  |  | 202 | 5.28 | inactive | 4.9 | 5.52 | 4.6 | Activity [11]: inactive; BPR [12]: 0.7; Drug metabolism (Liver): Metabolite_Detected; concentration at 4 h [13]: 400 nM; Activity (Mus musculus): Non-Toxic; Activity [14]: inactive; BPR [16]: 0.9; Activity [17]: 96%; Cmax [18]: 1700 nM; Activity [6]: 195%; Activity [19]: 106%; concentration (Brain): 700 nM
